“Also recorded” adds a separate entry of the source.
How the values were obtained:
Pseudomonas aeruginosa = conditions: result in words; cited from earlier work
human RBC = assay: Hemolysis of human RBCs; assay type: cell-based; conditions: result in words; for Selectivity (antimicrobial activity relative to host cell toxicity): represented by hemolysis at 100 μM peptide; for Hemolysis, propensity to lyse human RBCs: 1x10^8 human RBC/ml, 100 μM peptide, 37° C, 1 hour
[1] = system: Escherichia coli strain ATCC 25922; assay: Broth dilution MIC; assay type: cell-based; conditions: result in words; for Activity (MIC) in broth dilution against E. coli: absence of RBCs, 5x10^5 CFU/ml, overnight 37°C
E. coli [2] = assay: Number of bound peptides required to kill E. coli; assay type: cell-based, Escherichia coli; conditions: calculated from sterilization limit and binding curve
S. aureus = assay: Radial diffusion assay in the presence of RBCs; assay type: cell-based, Staphylococcus aureus; conditions: RBCs up to 1x10^9 cells/ml, 30 min 37°C; result in words
In short: (§1)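 Log-phase (TSB) E. coli ATCC 25922 or S. aureus ATCC 25923, 8 × 10^6 CFU in 20 mL underlay agarose with 3 mm wells. Test peptide at 20 μM was preincubated 30 min at 37 °C with washed human O+ RBCs and/or filtered serum at 2–20% of whole blood (1 × 10^8–1 × 10^9 cells/mL). 10 μL per well, 3 h at 37 °C, overlay, overnight; inhibition zones imaged.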

E. coli [3] = assay: Radial diffusion assay in the presence of RBCs and/or serum; assay type: cell-based, Escherichia coli; conditions: RBCs up to 1x10^9 cells/ml, 30 min 37°C; result in words
In short: as §1

[4] = system: Staphylococcus aureus strain ATCC 25923; assay: Broth dilution MIC; assay type: cell-based; conditions: absence of RBCs; 5x10^5 CFU/ml, overnight 37°C; result in words
[5] = system: Escherichia coli strain ATCC 25922; conditions: result in words; cited from earlier work
[6] = system: Staphylococcus aureus strain ATCC 25923; conditions: result in words; cited from earlier work

## RRWVRRVRRWVRRVVR-VVRRWVRR [WLBU2]
Pseudomonas aeruginosa
  Activity in whole blood against Pseudomonas aeruginosa: retained activity in whole blood

## GIGKFLKKAKK-FGKAFVKILKK-NH2 [MSI-78]
Human RBC
  Selectivity (antimicrobial activity relative to host cell toxicity): moderately high selectivity

## RRGWALRLVLAY-NH2 [ARVA-L]
Human RBC
  Selectivity (antimicrobial activity relative to host cell toxicity): fair selectivity
[1]; compared with preincubation, organism not stated
  Host cell effect on MIC without preincubation with host cells: much smaller

## RRGWALRLVLAY-NH2 [ARVA]
E. coli [2]
  Bound peptides per bacterial cell required for sterilization (no surviving CFUs): > 1x10^8 peptides per bacterial cell

## CN[C@H](CC(C)C)C(=O)N[C@H]1C(=O)N[C@@H](CC(N)=O)C(=O)N[C@H]2C(=O)N[C@H]3C(=O)N[C@H](C(=O)N[C@H](C(=O)O)c4cc(O)cc(O)c4-c4cc3ccc4O)[C@H](O)c3ccc(c(Cl)c3)Oc3cc2cc(c3O[C@@H]2O[C@H](CO)[C@@H](O)[C@H](O)[C@H]2O[C@H]2C[C@](C)(N)[C@H](O)[C@H](C)O2)Oc2ccc(cc2Cl)[C@H]1O [vancomycin]
S. aureus
  Effect of preincubation with RBCs on radial diffusion activity: not affected significantly

## [H]/N=C(/N)N[C@H]1[C@H](O)[C@@H](O)[C@H](O[C@@H]2O[C@@H](C)[C@](O)(C=O)[C@H]2O[C@@H]2O[C@@H](CO)[C@H](O)[C@@H](O)[C@@H]2NC)[C@@H](N/C(N)=N\[H])[C@@H]1O [streptomycin]
E. coli [3]
  Effect of preincubation with RBCs on radial diffusion activity: not affected significantly

## ILPWKWPWWPWRR-NH2 [indolicidin]
Human RBC
  Selectivity (antimicrobial activity relative to host cell toxicity): poor selectivity; also recorded: very poor selectivity

## melittin
Human RBC
  Hemolysis, propensity to lyse human RBCs: highly hemolytic
  Selectivity (antimicrobial activity relative to host cell toxicity): completely non-selective; also recorded: least selective peptide by far
Human RBC; listed as Melittin
  Selectivity (antimicrobial activity relative to host cell toxicity): entirely non-selective

## KWKLFKKIEKVGQN-IRDGIIKAGPAVAVVGQATQIAK [cecropin A]
Human RBC
  Hemolysis, propensity to lyse human RBCs: near zero propensity to lyse dilute human RBCs
  Selectivity (antimicrobial activity relative to host cell toxicity): highly selective; also recorded: most selective in our set
[1]
  Activity (MIC) in broth dilution against E. coli: highly active
[4]
  Activity (MIC) in broth dilution against S. aureus: not against S. aureus

## GIGKFLHSAKKFGK-AFVGEIMNS [magainin II]
Human RBC
  Hemolysis, propensity to lyse human RBCs: near zero propensity to lyse dilute human RBCs
  Selectivity (antimicrobial activity relative to host cell toxicity): highly selective
[1]
  Activity (MIC) in broth dilution against E. coli: active only against E. coli
[4]
  Activity (MIC) in broth dilution against S. aureus: active only against E. coli

## LLGDFFRKSKEKIGKEFKRIVQRIKDFLRNLVPRTES [LL-37]
[5]
  Activity in sterilization assay against E. coli (known): poor against E. coli
[6]
  Activity in sterilization assay against S. aureus (known): undetectable against S. aureus
